Structures can show the parent of a compound that is named as a salt. Where a SMILES comes first, the peptide text is derived from it.
Legend:
[1] = molecular target: GPR15 receptor / Gi1 (Homo sapiens, UniProt P49685); assay: BRET G protein activation assay, Gi1; type: cell-based, human (GPR15); rat (Gi1)
In short: (§1)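 HEK293A cells transfected 20–24 h before assay with GPR15 (1.26 μg), Venus(155–239)-Gβ1, Venus(1–155)-Gγ2 and masGRK3ct-Nluc (0.21 μg each), and an optimized amount of the Gα DNA. Cells were given furimazine (1:250) for 3 min, then rising agonist concentrations. BRET ratio is 535/475 nm emission. Emax per concentration was buffer-corrected, normalized to the maximum, and fitted with a four-parameter model. 3–5 independent experiments, 2–3 replicates.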

[2] = molecular target: GPR15 receptor / Gi2 (Homo sapiens, UniProt P49685); assay: BRET G protein activation assay, Gi2; type: cell-based, human (GPR15); rat (Gi2)
In short: as §1

[3] = molecular target: GPR15 receptor / Gi3 (Homo sapiens, UniProt P49685); assay: BRET G protein activation assay, Gi3; type: cell-based, human (GPR15); rat (Gi3)
In short: as §1

[4] = molecular target: GPR15 receptor / GoA (Homo sapiens, UniProt P49685); assay: BRET G protein activation assay, GoA; type: cell-based
In short: as §1

[5] = molecular target: GPR15 receptor / GoB (Homo sapiens, UniProt P49685); assay: BRET G protein activation assay, GoB; type: cell-based
In short: as §1

[6] = molecular target: T1, GPR15 receptor (Gi/o) (Homo sapiens, UniProt P49685); assay: HTRF Gi cAMP assay; type: cell-based
T1 sequence (P49685 1-360): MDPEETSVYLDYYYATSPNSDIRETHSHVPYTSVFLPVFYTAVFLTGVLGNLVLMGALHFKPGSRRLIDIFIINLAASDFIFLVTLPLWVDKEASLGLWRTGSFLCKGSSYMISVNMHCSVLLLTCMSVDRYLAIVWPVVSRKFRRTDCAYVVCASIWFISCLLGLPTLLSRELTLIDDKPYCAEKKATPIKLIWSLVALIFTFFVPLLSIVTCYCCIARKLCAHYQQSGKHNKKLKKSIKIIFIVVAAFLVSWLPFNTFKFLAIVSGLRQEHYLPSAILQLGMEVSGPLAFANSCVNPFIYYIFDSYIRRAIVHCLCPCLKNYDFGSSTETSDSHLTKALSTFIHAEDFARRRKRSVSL
In short: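 HEK293A cells stably expressing human GPR15 (G418-selected) were harvested non-enzymatically. Where stated, cells were pretreated 24 h with PTX 100 ng/ml. 4000 cells/well in HBSS/20 mM HEPES/1 mM CaCl2/1 mM MgCl2/100 μM IBMX, pH 7.4, were mixed with threefold-diluted peptide in ligand buffer containing 3 μM forskolin, 30 min at room temperature. HTRF cAMP detection ran 1 h in the dark. Standard-curve cAMP was normalized to forskolin and given a four-parameter EC50 fit; triplicates, 3–5 experiments.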

[7] = system: muscarinic acetylcholine receptors; assay: HTRF Gq IP1 assay, positive control; type: cell-based; conditions: endogenous receptors (mAChR1, mAChR3 and mAChR5) in HEK293A cells
In short: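 Carbachol, added at 2× final concentration in HBSS/20 mM HEPES/1 mM CaCl2/1 mM MgCl2/0.01% pluronic acid, pH 7.4, acted on 20 000 HEK293A-GPR15 cells/well with 30 mM LiCl for 30 min at 37 °C. HTRF IP1 detection ran 1 h in the dark at room temperature (665/615 nm). IP1 from a standard curve, buffer-corrected and normalized to the carbachol maximum; 3–5 experiments in triplicate.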

[8] = system: β2‐adrenergic receptor; assay: HTRF Gs cAMP assay, positive control; type: cell-based; conditions: endogenous receptor in HEK293A cells
In short: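 Run like the Gi cAMP assay without forskolin. HEK293A-GPR15 cells in HBSS/HEPES buffer with 100 μM IBMX, pH 7.4, were stimulated with isoproterenol via the endogenous β2-adrenergic receptor, 30 min at room temperature. HTRF cAMP detection ran 1 h in the dark (665/615 nm). cAMP from a standard curve, buffer-corrected and normalized to the isoproterenol maximum; 3–5 experiments in triplicate.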

[9] = molecular target: T2, G protein-coupled receptor 15 (GPR15) (human) (UniProt P49685)
T2 sequence: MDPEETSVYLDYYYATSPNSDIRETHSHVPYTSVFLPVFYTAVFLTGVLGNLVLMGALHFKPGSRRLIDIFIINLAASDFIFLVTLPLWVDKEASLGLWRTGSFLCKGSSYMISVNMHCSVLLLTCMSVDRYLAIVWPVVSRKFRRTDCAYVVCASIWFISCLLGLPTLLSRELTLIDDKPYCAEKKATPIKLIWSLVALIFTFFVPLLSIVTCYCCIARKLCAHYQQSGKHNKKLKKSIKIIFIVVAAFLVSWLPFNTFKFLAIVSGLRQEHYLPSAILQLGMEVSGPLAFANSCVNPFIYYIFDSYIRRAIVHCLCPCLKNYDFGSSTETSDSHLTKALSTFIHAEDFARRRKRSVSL

Chain of GPR15 receptor / GoB (P09471 2-354 isoform P09471-2 partner limits assumed, one chain of several): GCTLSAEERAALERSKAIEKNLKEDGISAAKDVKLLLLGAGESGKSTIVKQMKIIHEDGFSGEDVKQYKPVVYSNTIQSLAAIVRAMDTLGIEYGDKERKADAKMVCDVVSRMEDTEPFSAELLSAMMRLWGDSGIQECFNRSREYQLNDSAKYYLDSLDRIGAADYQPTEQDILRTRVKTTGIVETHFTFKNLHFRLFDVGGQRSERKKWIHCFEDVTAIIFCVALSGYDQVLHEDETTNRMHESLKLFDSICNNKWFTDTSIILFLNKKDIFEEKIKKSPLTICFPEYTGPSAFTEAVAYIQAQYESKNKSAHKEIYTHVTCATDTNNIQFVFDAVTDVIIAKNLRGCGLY
Chain of GPR15 receptor / GoB (P62873 2-340 partner limits assumed, one chain of several): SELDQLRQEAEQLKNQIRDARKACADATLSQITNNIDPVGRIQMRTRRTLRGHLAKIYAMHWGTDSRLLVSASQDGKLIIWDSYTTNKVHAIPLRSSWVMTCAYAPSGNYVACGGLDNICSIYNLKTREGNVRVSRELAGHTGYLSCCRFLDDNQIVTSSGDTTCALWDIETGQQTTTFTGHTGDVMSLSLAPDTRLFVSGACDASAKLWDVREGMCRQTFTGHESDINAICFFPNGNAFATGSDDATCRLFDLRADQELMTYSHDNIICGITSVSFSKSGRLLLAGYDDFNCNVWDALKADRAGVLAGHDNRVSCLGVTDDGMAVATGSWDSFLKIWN
Chain of GPR15 receptor / GoB (P59768 2-68 partner limits assumed, one chain of several): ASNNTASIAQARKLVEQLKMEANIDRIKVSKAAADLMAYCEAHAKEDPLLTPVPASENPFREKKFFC
Chain of GPR15 receptor / Gi2 (P04897 2-355 partner limits assumed, one chain of several): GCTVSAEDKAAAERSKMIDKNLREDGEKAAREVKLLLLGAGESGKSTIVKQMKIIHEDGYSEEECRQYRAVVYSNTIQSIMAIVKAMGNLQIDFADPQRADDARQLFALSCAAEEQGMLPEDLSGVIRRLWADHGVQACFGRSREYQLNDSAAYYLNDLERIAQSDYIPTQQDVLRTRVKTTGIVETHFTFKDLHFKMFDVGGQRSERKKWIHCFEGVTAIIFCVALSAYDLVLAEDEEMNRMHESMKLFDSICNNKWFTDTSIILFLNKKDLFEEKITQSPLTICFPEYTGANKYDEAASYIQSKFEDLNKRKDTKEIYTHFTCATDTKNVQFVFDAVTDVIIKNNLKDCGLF
Chain of GPR15 receptor / Gi2 (P62873 2-340 partner limits assumed, one chain of several): as the sequence (P62873 2-340 partner limits assumed, one chain of several) above
Chain of GPR15 receptor / Gi2 (P59768 2-68 partner limits assumed, one chain of several): as the sequence (P59768 2-68 partner limits assumed, one chain of several) above
Chain of GPR15 receptor / Gi1 (P10824 2-354 partner limits assumed, one chain of several): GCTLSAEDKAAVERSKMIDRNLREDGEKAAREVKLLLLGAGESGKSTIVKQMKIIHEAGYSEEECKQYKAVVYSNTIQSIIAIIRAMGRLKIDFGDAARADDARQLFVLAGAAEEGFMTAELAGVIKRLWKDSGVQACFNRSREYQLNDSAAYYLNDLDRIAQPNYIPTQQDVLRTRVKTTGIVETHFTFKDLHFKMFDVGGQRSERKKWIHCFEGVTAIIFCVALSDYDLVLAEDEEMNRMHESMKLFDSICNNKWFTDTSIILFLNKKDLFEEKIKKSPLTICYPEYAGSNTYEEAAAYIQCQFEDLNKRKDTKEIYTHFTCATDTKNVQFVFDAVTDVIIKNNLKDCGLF
Chain of GPR15 receptor / Gi1 (P62873 2-340 partner limits assumed, one chain of several): as the sequence (P62873 2-340 partner limits assumed, one chain of several) above
Chain of GPR15 receptor / Gi1 (P59768 2-68 partner limits assumed, one chain of several): as the sequence (P59768 2-68 partner limits assumed, one chain of several) above
Chain of GPR15 receptor / GoA (P09471 2-354 partner limits assumed, one chain of several): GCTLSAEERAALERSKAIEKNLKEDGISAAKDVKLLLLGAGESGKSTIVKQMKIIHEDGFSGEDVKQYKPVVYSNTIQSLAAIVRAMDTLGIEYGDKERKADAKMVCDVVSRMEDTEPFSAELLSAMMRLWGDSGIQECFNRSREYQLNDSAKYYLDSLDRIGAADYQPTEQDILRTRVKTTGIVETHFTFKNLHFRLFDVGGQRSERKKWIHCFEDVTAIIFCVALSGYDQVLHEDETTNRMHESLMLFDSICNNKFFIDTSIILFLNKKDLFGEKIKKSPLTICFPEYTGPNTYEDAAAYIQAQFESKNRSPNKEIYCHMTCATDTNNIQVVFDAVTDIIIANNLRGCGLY
Chain of GPR15 receptor / GoA (P62873 2-340 partner limits assumed, one chain of several): as the sequence (P62873 2-340 partner limits assumed, one chain of several) above
Chain of GPR15 receptor / GoA (P59768 2-68 partner limits assumed, one chain of several): as the sequence (P59768 2-68 partner limits assumed, one chain of several) above
Chain of GPR15 receptor / Gi3 (P08753 2-354 partner limits assumed, one chain of several): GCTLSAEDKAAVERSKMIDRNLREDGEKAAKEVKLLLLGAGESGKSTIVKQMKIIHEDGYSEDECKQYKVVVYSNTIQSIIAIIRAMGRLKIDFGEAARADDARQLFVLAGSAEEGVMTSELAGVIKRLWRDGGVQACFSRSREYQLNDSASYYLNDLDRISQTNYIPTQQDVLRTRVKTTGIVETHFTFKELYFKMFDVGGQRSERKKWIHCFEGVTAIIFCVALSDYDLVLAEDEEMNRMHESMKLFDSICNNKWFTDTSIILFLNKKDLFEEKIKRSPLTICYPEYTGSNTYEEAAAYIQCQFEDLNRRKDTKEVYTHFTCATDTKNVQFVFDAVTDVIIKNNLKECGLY
Chain of GPR15 receptor / Gi3 (P62873 2-340 partner limits assumed, one chain of several): as the sequence (P62873 2-340 partner limits assumed, one chain of several) above
Chain of GPR15 receptor / Gi3 (P59768 2-68 partner limits assumed, one chain of several): as the sequence (P59768 2-68 partner limits assumed, one chain of several) above

**Q.** How did the EC50 [1] turn out when `CC(C)C[C@H](NC(=O)[C@H](C)NC(=O)CNC(=O)[C@@H]1CCCN1C(=O)[C@@H](NC(=O)[C@@H](NC(=O)[C@H](Cc1c[nH]c2ccccc12)NC(=O)[C@@H](N)CC(C)C)C(C)C)C(C)C)C(=O)N1CCC[C@H]1C(=O)N[C@@H](CCC(N)=O)C(=O)N[C@H](C(=O)O)C(C)C` [GPR15L(71–81)] (H-LWVVPGALPQV-OH) was run?
**A.** 0.724 µM

**Q.** What about the EC50 [2] of the same molecule?
**A.** 1.7 µM

**Q.** And the EC50 [3]?
**A.** 0.912 µM

**Q.** What about the EC50 [4] of the same molecule?
**A.** 3.02 µM

**Q.** And the EC50 [5]?
**A.** 2.51 µM

**Q.** And the EC50 [6]?
**A.** 0.407 µM

**Q.** Which IP1 level [7] does the source give for `C[N+](C)(C)CCOC(N)=O` [carbachol, carbamoylcholine chloride] here?
**A.** robust IP1 level increase

**Q.** Which cAMP level [8] does the source give for `CC(C)NCC(O)c1ccc(O)c(O)c1` (stereo not drawn) [isoproterenol, isoproterenol bitartrate salt] here?
**A.** robust cAMP level increase

**Q.** Which “inhibition of cAMP production in presence of PTX” value ([6]; hGPR15-HEK293A, PTX 100 ng/ml for 24 h) does the source give for pertussis toxin [PTX] here?
**A.** inhibition could be eliminated

B1: human GPR15L(25–81) peptide (ligand)
peptide: KRRPAKAWSGRRTRLCCHRVPSPNSTNLKGHHVRLCKPCKLEPEPRLWVVPGALPQV
**Q.** Which results are given for B1?
**A.** pEC50, BRET G protein activation assay, Gi1 [9]: 7.79; pEC50, BRET G protein activation assay, Gi2 [9]: 7.14; pEC50, BRET G protein activation assay, Gi3 [9]: 7.69; pEC50, BRET G protein activation assay, GoA [9]: 7.28; pEC50, BRET G protein activation assay, GoB [9]: 7.54

B2: human GPR15L(71–81) peptide (peptide)
peptide: LWVVPGALPQV
**Q.** For B2, which pEC50, BRET G protein activation assay, Gi1 [9] is on record?
**A.** 6.14

**Q.** And the pEC50, BRET G protein activation assay, Gi2 [9]?
**A.** 5.77

**Q.** What about the pEC50, BRET G protein activation assay, Gi3 [9] of the same molecule?
**A.** 6.04

**Q.** What about the pEC50, BRET G protein activation assay, GoA [9] of the same molecule?
**A.** 5.52

— paper PMC9539578 (Basic & Clinical Pharmacology & Toxicology, 2022)
